# Assay results as given in article PMC3778312 (British Journal of Cancer, 2013).
# Entries after “also recorded” stand apart in the source; their conditions may differ.
# How the values were obtained:
# [1] = Phase 1 safety monitoring of PX-866 with docetaxel; format: in vivo, human
# Procedure, shortened: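 Open-label dose escalation in cohorts of 6–9 patients at 4, 6 or 8 mg oral daily test compound plus docetaxel 75 mg m−2 IV every 21 days, with dexamethasone premedication. All patients receiving ≥1 dose had vital signs, labs and exams; AEs were graded by NCI CTCAE v4.02. DLTs included related grade ≥3 events, febrile grade 3/4 neutropenia, platelets <25 000 per μl and ANC <500 per μl for >7 days.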
# [2] = test system: OvCar-3 ovarian cancer xenografts; details: single agent; ref Ihle et al, 2005; Koul et al, 2010; cited from earlier work
# [3] = test system: advanced solid tumors; details: ref Hong et al, 2012, cited from earlier work
# [4] = test system: PI3Kα; details: read-out: IC50 against PI3Kα; ref Wipf et al, 2004; cited from earlier work
# [5] = test system: HT29 colon cancer xenografts; details: single agent; ref Ihle et al, 2005; Koul et al, 2010; cited from earlier work
# [6] = test system: PI-3Kβ; details: read-out: IC50 against PI-3Kβ; ref Wipf et al, 2004; cited from earlier work
# [7] = test system: incurable solid tumours; experiment: Phase 1 antitumour activity of PX-866 with docetaxel; format: in vivo, human
# Procedure, shortened: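 Test compound given orally at 4, 6 or 8 mg daily (fasting) with docetaxel 75 mg m−2 IV every 21 days. In cycle 1, docetaxel was given on day 1 and the test compound started on day 8. Response was assessed about every 6 weeks by RECIST 1.1, with PSA per PCWG allowed in mCRPC. PFS ran from consent to progression or death. Archival tumour was genotyped for PIK3CA/KRAS by shifted termination assay.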
# [8] = test system: U87 glioma xenografts; details: single agent; ref Ihle et al, 2005; Koul et al, 2010; cited from earlier work
# [9] = PX-866 with docetaxel, 43 patients
# [10] = Total, all PX-866 doses + docetaxel, N=43
structure (smiles),measurement,setting,value
C=CCN(/C=C1/C(=O)O[C@H](COC)[C@@]2(C)C1=C(O)C(=O)C1=C2[C@H](OC(C)=O)C[C@]2(C)C(=O)CC[C@@H]12)CC=C [PX-866],Treatment-emergent AE: Hypokalemia,"[1]; PX-866 8 mg + docetaxel, N=23",6 (26) N (%)
same,Treatment-emergent AE: Nausea,"[1]; PX-866 8 mg + docetaxel, N=23",16 (70) N (%)
same,Treatment-emergent AE: Neutropenia,"[1]; PX-866 8 mg + docetaxel, N=23",6 (26) N (%)
same,Treatment-emergent AE: Oedema peripheral,"[1]; PX-866 8 mg + docetaxel, N=23",7 (30) N (%)
same,Treatment-emergent AE: Oropharyngeal pain,"[1]; PX-866 8 mg + docetaxel, N=23",5 (22) N (%)
same,Treatment-emergent AE: Pyrexia,"[1]; PX-866 8 mg + docetaxel, N=23",6 (26) N (%)
same,Treatment-emergent AE: Stomatitis,"[1]; PX-866 8 mg + docetaxel, N=23",4 (17) N (%)
same,Treatment-emergent AE: Vomiting,"[1]; PX-866 8 mg + docetaxel, N=23",14 (61) N (%)
same,"Treatment-emergent AEs, frequency by severity: Grade 1","[1]; PX-866 8 mg + docetaxel, N=23",84 (50) N (%)
same,"Treatment-emergent AEs, frequency by severity: Grade 2","[1]; PX-866 8 mg + docetaxel, N=23",62 (37) N (%)
same,"Treatment-emergent AEs, frequency by severity: Grade 3","[1]; PX-866 8 mg + docetaxel, N=23",15 (9) N (%)
same,"Treatment-emergent AEs, frequency by severity: Grade 4","[1]; PX-866 8 mg + docetaxel, N=23",8 (5) N (%)
same,"Treatment-emergent AEs, frequency by severity: Grade 5","[1]; PX-866 8 mg + docetaxel, N=23",0 (0) N (%)
same,dose-limiting toxicities,"[1]; PX-866 4, 6, 8 mg daily with docetaxel 75 mg m^−2",No dose-limiting toxicities; also recorded: No DLTs
same,tolerability,[1]; PX-866 and docetaxel,well tolerated
same,"gastrointestinal disorders, PX-866-related",[1]; [9],83.7%
same,"study drug-related diarrhoea, patients",[1]; [9],76.7%
same,Grade 3/4 AE related to PX-866: diarrhoea,"[1]; PX-866 with docetaxel, N=43",3 N
same,Grade 3/4 AE related to PX-866: nausea,"[1]; PX-866 with docetaxel, N=43",2 N
same,SAEs considered related to study treatment,"[1]; PX-866 with docetaxel, N=43",17
same,patients who experienced serious AEs,"[1]; PX-866 with docetaxel, N=43",Twenty
same,treatment-emergent AE neutropenia,"[1]; PX-866 with docetaxel, N=43",40%
same,treatment-emergent AE peripheral oedema,"[1]; PX-866 with docetaxel, N=43",40%
same,treatment-emergent AE vomiting,"[1]; PX-866 with docetaxel, N=43",51%
same,Treatment-emergent AE: Alopecia,[1]; [10],12 (28) N (%)
same,Treatment-emergent AE: Anaemia,[1]; [10],13 (30) N (%)
same,Treatment-emergent AE: Arthralgia,[1]; [10],7 (16) N (%)
same,Treatment-emergent AE: Asthenia,[1]; [10],11 (26) N (%)
same,Treatment-emergent AE: Bone pain,[1]; [10],9 (21) N (%)
same,Treatment-emergent AE: Constipation,[1]; [10],13 (30) N (%)
same,Treatment-emergent AE: Cough,[1]; [10],10 (23) N (%)
same,Treatment-emergent AE: Decreased appetite,[1]; [10],15 (35) N (%)
same,Treatment-emergent AE: Dehydration,[1]; [10],15 (35) N (%)
same,Treatment-emergent AE: Diarrhoea,[1]; [10],33 (77) N (%)
same,Treatment-emergent AE: Dizziness,[1]; [10],7 (16) N (%)
same,Treatment-emergent AE: Dysgeusia,[1]; [10],8 (19) N (%)
same,Treatment-emergent AE: Epistaxis,[1]; [10],7 (16) N (%)
same,Treatment-emergent AE: Fatigue,[1]; [10],26 (61) N (%)
same,Treatment-emergent AE: Hypokalemia,[1]; [10],9 (21) N (%)
same,Treatment-emergent AE: Nausea,[1]; [10],25 (58) N (%)
same,Treatment-emergent AE: Neutropenia,[1]; [10],17 (40) N (%)
same,Treatment-emergent AE: Oedema peripheral,[1]; [10],17 (40) N (%)
same,Treatment-emergent AE: Oropharyngeal pain,[1]; [10],7 (16) N (%)
same,Treatment-emergent AE: Pyrexia,[1]; [10],11 (26) N (%)
same,Treatment-emergent AE: Stomatitis,[1]; [10],9 (21) N (%)
same,Treatment-emergent AE: Vomiting,[1]; [10],22 (51) N (%)
same,"Treatment-emergent AEs, frequency by severity: Grade 1",[1]; [10],152 (51) N (%)
same,"Treatment-emergent AEs, frequency by severity: Grade 2",[1]; [10],102 (34) N (%)
same,"Treatment-emergent AEs, frequency by severity: Grade 3",[1]; [10],28 (9) N (%)
same,"Treatment-emergent AEs, frequency by severity: Grade 4",[1]; [10],18 (6) N (%)
same,"Treatment-emergent AEs, frequency by severity: Grade 5",[1]; [10],0 (0) N (%)
same,RP2D of PX-866 in combination,"[1]; daily, with docetaxel 75 mg m^−2 IV every 21 days",8 mg
same,deaths on study,"[1]; two after progressive disease, one pneumonia unrelated to either study drug",three
same,tumour growth,[2],delays tumour growth
same,single-agent MTD,"[3]; previously determined, daily",8 mg
same,time PX-866 may be given safely,[3],over 1 year
same,"best response per RECIST 1.1: stable disease, share of evaluable patients","[3]; single-agent PX-866, week 6",over 50%
same,"recommended phase 2 dose (RP2D), single agent",[3]; single-agent PX-866,8 mg daily
same,IC50,[4],39 ± 21 nM
same,tumour growth,[5],delays tumour growth
same,IC50,[6],88 ± 27 nM
same,evaluable patients remaining on study in excess of 180 days,[7]; 11 out of 35,31%
same,best response: partial response (PR),[7]; 35 evaluable patients (2 patients),6%
same,best response: disease progression (PD),[7]; 35 evaluable patients (11 patients),31%
same,"median PFS, PIK3CA-MUT/KRAS-WT","[7]; N=6, range: 49–334, P=0.23 vs WT/WT",175 days
same,"median PFS, mutational status unknown","[7]; N=12, range: 1–569",77.5 days
same,"median PFS, PIK3CA-WT/KRAS-WT","[7]; N=20, range: 1–342",49 days
same,PR+SD rate,[7]; evaluable patients,69%
same,overall median progression-free survival (PFS),[7]; range: 1–569,73.5 days
same,patients with tumour shrinkage of ⩾15%,[7]; ten patients,29%
same,tumour growth,[8],delays tumour growth
